Measured values: ChEMBL document CHEMBL1138849, “5-substituted tetrazoles as bioisosteres of carboxylic acids. Bioisosterism and mechanistic studies on glutathione reductase inhibitors as antimalarials” (J Med Chem, 2004)

Assays:
[1] = substrate: CC1=CC(=O)c2ccccc2C1=O; assay: Michaelis-Menten constant against human glutathione reductase
In short: (§1)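 Recombinant human or P. falciparum GR run as a quinone reductase without GSSG. Mix: 100 mM phosphate pH 7.0, 200 mM KCl, 100 μM NADPH, 1% DMSO, enzyme, and naphthoquinone at 10 levels from 10 to 400 μM. NADPH oxidation read at 340 nm (ε 6.22 mM⁻¹ cm⁻¹). Steady-state rates fitted to Michaelis–Menten by nonlinear regression to give Km and Vmax; kcat and kcat/Km calculated.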

[2] = substrate: CC1=CC(=O)c2ccccc2C1=O; assay: Michaelis-Menten constant against Plasmodium falciparum glutathione reductase; in short: as §1
[3] = compound: N[C@@H](CCC(=O)N[C@@H](CSSC[C@H](NC(=O)CC[C@H](N)C(=O)O)C(=O)NCC(=O)O)C(=O)NCC(=O)O)C(=O)O; assay: Inhibitory concentration against glutathione reductase (In presence of NADPH); conditions: Plasmodium falciparum

B1: Glutathione reductase, mitochondrial (Homo sapiens), P00390 (protein)
chain: MALLPRALSAGAGPSWRRAARAFRGFLLLLPEPAALTRALSRAMACRQEPQPQGPPPAAGAVASYDYLVIGGGSGGLASARRAAELGARAAVVESHKLGGTCVNVGCVPKKVMWNTAVHSEFMHDHADYGFPSCEGKFNWRVIKEKRDAYVSRLNAIYQNNLTKSHIEIIRGHAAFTSDPKPTIEVSGKKYTAPHILIATGGMPSTPHESQIPGASLGITSDGFFQLEELPGRSVIVGAGYIAVEMAGILSALGSKTSLMIRHDKVLRSFDSMISTNCTEELENAGVEVLKFSQVKEVKKTLSGLEVSMVTAVPGRLPVMTMIPDVDCLLWAIGRVPNTKDLSLNKLGIQTDDKGHIIVDEFQNTNVKGIYAVGDVCGKALLTPVAIAAGRKLAHRLFEYKEDSKLDYNNIPTVVFSHPPIGTVGLTEDEAIHKYGIENVKTYSTSFTPMYHAVTKRKTKCVMKMVCANKEEKVVGIHMQGLGCDEMLQGFAVAVKMGATKADFDNTVAIHPTSSEELVTLR
Km [1]: 31.2 µM

B2: Glutathione reductase (Plasmodium falciparum 3D7), O15770 (protein)
chain: MYKHRYFHFFFFFFFFLVSTKIIRSFTFLNNNTNLSNPVYFKKKANMVYDLIVIGGGSGGMAAARRAARHNAKVALVEKSRLGGTCVNVGCVPKKIMFNAASVHDILENSRHYGFDTKFSFNLPLLVERRDKYIQRLNNIYRQNLSKDKVDLYEGTASFLSENRILIKGTKDNNNKDNGPLNEEILEGRNILIAVGNKPVFPPVKGIENTISSDEFFNIKESKKIGIVGSGYIAVELINVIKRLGIDSYIFARGNRILRKFDESVINVLENDMKKNNINIVTFADVVEIKKVSDKNLSIHLSDGRIYEHFDHVIYCVGRSPDTENLNLEKLNVETNNNYIVVDENQRTSVNNIYAVGDCCMVKKSKEIEDLNLLKLYNEETYLNKKENVTEDIFYNVQLTPVAINAGRLLADRLFLKKTRKTNYKLIPTVIFSHPPIGTIGLSEEAAIQIYGKENVKIYESKFTNLFFSVYDIEPELKEKTYLKLVCVGKDELIKGLHIIGLNADEIVQGFAVALKMNATKKDFDETIPIHPTAAEEFLTLQPWMK
Km [2]: 82.2 µM | Km [3]: 115 µM
